An excerpt weighted towards active compounds, which were near 9.2% of everything screened.
Autophagy mod: modulators of autophagy. MEF GFP-LC3 puncta imaging; test concentration mostly 10 µM. calls only at 10 µM (by protocol). 190,000 tested, 0.98% active;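 active means percentage of spot-positive cells more than 3 SD above its plate mean, without a fluorescence outlier flag or 80% toxicity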;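 further: spot-positive cell cutoff set from DMSO-treated cells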
Lmaj promast: reduces viability of Leishmania major promastigotes. inhibition, % at 10 µM. AID 1063. 200,000 tested, 9% active. resazurin fluorescence viability; in the data active means inhibition above about 50%;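 further: promastigotes grown with compound for 44 hours at 28 °C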
HCT116 PTEN-null: growth suppressors of cells with PTEN tumor suppressor deletion. HCT116 PTEN-null viability, CellTiter-Glo, 60 h; stronger effect = lower value. viability, % at 10 µM. 140,000 tested, 1.2% active. AID 827;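 active means viability at or below a set limit, 4 SD under the median of all tested compounds, cut at about 3.7% in these data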;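 further: PTEN knockout HCT116 line with beta catenin targeted HCT116 as companion control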
bCat KO growth: beta-catenin-lacking colon tumor cell growth suppression; AID 818; viability, % at 10 µM; 140,000 tested, 1.5% active; HCT116 beta-catenin knockout viability, CellTiter-Glo, 60 h; stronger effect = lower value;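 active means viability at or under a set limit, the compound median less 4 SD, cut at about 6% in these data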;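 further: 0% = Hyamine 1622 control at 20 µM and 100% = untreated cell control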
Dynein transport: dynein cargo transport inhibition; 3617.4 mouse cells, GR-EGFP nuclear translocation imaging; test concentration mostly 20 µM; stimulated with dexamethasone, 1 µM; stronger effect = lower value; 220,000 tested, 0.47% active; z-score, hits read low; AID 1381;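 active means plate z-score of nuclear minus cytoplasmic receptor signal below a set negative limit, without overly bright fluorescence or cell loss, cut at about -3.5 in these data, passing the limit was not always enough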;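 further: z-score of nuclear minus cytoplasmic ring GR-EGFP intensity difference per well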
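Buffer or medium – tet-free medium with charcoal-stripped serum · Signal – automated 10x imaging of fixed Hoechst-stained cells · Also added – dexamethasone agonist, 1.0 µM final, for 30 min · Incubation – induction 48 h, compound 1 h, agonist 30 min · Read-out – GR-EGFP nuclear translocation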
* marks the source's active call; other numbers are inactive results.

`CC(C)CC(C(=O)NC1CCCC1)N(Cc1cccs1)C(=O)c1snc(C(N)=O)c1N` (centres undefined) gave Autophagy mod inactive, Lmaj promast 93.1*, HCT116 PTEN-null 79.9, bCat KO growth 84.1 and Dynein transport 0.158.
For CCOC(=O)C1CCN(CCC(=O)Nc2cccc(Cl)c2C)CC1 the results were Autophagy mod inactive, Lmaj promast 94.0*, HCT116 PTEN-null 109.8, bCat KO growth 102.6 and Dynein transport -0.111.
For COc1ccc(NC(=S)N2CCN(Cc3ccc(C)cc3)CC2)cc1 the results were Autophagy mod inactive, Lmaj promast 61.8* and Dynein transport -0.384.
Screening O=C(CN1C(=O)C2CCCCC2C1=O)OCC(=O)c1ccc(Cl)s1 (centres undefined) returned Autophagy mod inactive, Lmaj promast -11.8 and Dynein transport -1.62.
`Cc1c(C(=O)c2no[n+]([O-])c2C(=O)c2cnn(C)c2C)cnn1C` gave Autophagy mod inactive, Lmaj promast -4.7, HCT116 PTEN-null 104.8, bCat KO growth 99.2 and Dynein transport -3.09.
Screening COc1ccccc1NC(=S)NC1CCCCCC1 returned Autophagy mod inactive, Lmaj promast 48.3, HCT116 PTEN-null 67.2, bCat KO growth 63.1 and Dynein transport 0.645.
Screening O=c1ccc2ccc(Oc3ccc(Cl)cc3[N+](=O)[O-])cc2o1 returned Autophagy mod inactive, Lmaj promast -4.2 and Dynein transport 0.0468.
`CCN(CC)c1ccc(NC(=O)CCNC(=O)c2ccco2)cc1` gave Autophagy mod inactive, Lmaj promast 89.9*, HCT116 PTEN-null 92.5, bCat KO growth 74.0 and Dynein transport 0.555.
For Cc1cnn(-c2ccc3nnc(-c4ccc(Br)cc4)n3n2)c1 the results were Autophagy mod inactive, Lmaj promast -2.7, HCT116 PTEN-null 92.7, bCat KO growth 96.8 and Dynein transport -0.327.
`CCc1ccccc1NC(=O)c1ccc(-n2c(C)ccc2C)cc1` gave Autophagy mod inactive, Lmaj promast 12.8, HCT116 PTEN-null 4.0, bCat KO growth 3.8* and Dynein transport -0.357.
`CCOC(=O)C1CCN(CC(O)COc2ccc(C(C)=O)cc2)CC1` (centres undefined) gave Autophagy mod inactive, Lmaj promast 92.0*, HCT116 PTEN-null 98.8, bCat KO growth 96.6 and Dynein transport 1.33.
Cc1ccc(C)c(NC(=O)CSc2nc3ccc(N4C(=O)c5ccccc5C4=O)cc3s2)c1 was read as Autophagy mod inactive, Lmaj promast 98.6*, HCT116 PTEN-null 82.8, bCat KO growth 97.5 and Dynein transport 0.334.
Screening CCN1CCN(CC(=O)Nc2sc3c(c2C#N)CCC(C)C3)CC1 (centres undefined) returned Autophagy mod inactive, Lmaj promast 100.4*, HCT116 PTEN-null 1.5*, bCat KO growth 1.4* and Dynein transport -0.444.
Cc1cc(C)c(C)c(OCCOCCN2CCOCC2)c1 was read as Autophagy mod inactive, Lmaj promast 55.4*, HCT116 PTEN-null 91.3, bCat KO growth 95.1 and Dynein transport -0.113.
Screening COc1ccc(CCNC(=S)NCc2cccs2)cc1OC returned Autophagy mod inactive, Lmaj promast 1.1 and Dynein transport -0.0381.
For Cc1c(NC(=O)CSc2ccccc2C(=O)Nc2cccnc2)c(=O)n(-c2ccccc2)n1C the results were Autophagy mod inactive, Lmaj promast -3.0, HCT116 PTEN-null 106.5, bCat KO growth 101.2 and Dynein transport -0.196.
CC1(C)NC(=O)N(CC(=O)OCC(=O)Nc2cc(S(=O)(=O)N3CCCCC3)ccc2Cl)C1=O was read as Autophagy mod inactive, Lmaj promast 69.8*, HCT116 PTEN-null 76.1, bCat KO growth 84.2 and Dynein transport -0.754.
CC(C)c1ccc(N(CC(=O)Nc2ccc(S(=O)(=O)N3CCOCC3)cc2)S(C)(=O)=O)cc1 was read as Autophagy mod inactive, Lmaj promast 89.9*, HCT116 PTEN-null 84.3, bCat KO growth 95.5 and Dynein transport -1.22.
COc1ccc2nc3sc(C(=O)NCCN4CCc5ccccc5C4)cc3cc2c1 was read as Autophagy mod inactive, Lmaj promast 43.8, HCT116 PTEN-null 56.3, bCat KO growth 62.7 and Dynein transport 2.63.
NC(=O)CC(NC(=O)Cc1ccc(Br)cc1)c1ccc(N2CCN(c3ccccc3)CC2)c([N+](=O)[O-])c1 (centres undefined) was read as Dynein transport 0.459.
`O=C(Nc1ccc(OC(F)F)c(Cl)c1)Nc1ccc2c(c1)OCO2` gave Autophagy mod inactive, Lmaj promast 5.2, HCT116 PTEN-null 54.5, bCat KO growth 65.2 and Dynein transport -0.103.
Screening COc1ccc2c(Cl)c(C(=O)N/N=C/c3ccc4c(c3)OCO4)sc2c1 returned Autophagy mod inactive, Lmaj promast 96.8*, HCT116 PTEN-null 10.8, bCat KO growth 56.0 and Dynein transport 0.0393.
COc1ccccc1C(CC(=O)Nc1ccc(C)c(C)c1)c1ccc(OC(C)C)cc1 (centres undefined) was read as Autophagy mod inactive, Lmaj promast 51.1*, HCT116 PTEN-null 62.6, bCat KO growth 70.6 and Dynein transport 0.57.
For CNC(=O)COC(=O)[C@@H](Nc1ccc(S(=O)(=O)N2CCOCC2)cc1[N+](=O)[O-])C(C)C the results were Autophagy mod inactive, Lmaj promast 54.9*, HCT116 PTEN-null 99.3, bCat KO growth 102.4 and Dynein transport 0.189.
For COc1ccccc1-n1c(SCC(=O)NC2CCS(=O)(=O)C2)nc2cc([N+](=O)[O-])ccc21 (centres undefined) the results were Autophagy mod inactive, Lmaj promast 0.3, HCT116 PTEN-null 94.4, bCat KO growth 92.6 and Dynein transport 0.345.
Cc1ccn2cc(CCNC(=O)CC3CCCCC3)nc2c1 was read as Autophagy mod inactive, Lmaj promast -0.2 and Dynein transport -0.0718.
`C/C(=N\NC(=O)c1c(Cl)cnn1C)c1ccc(NC(=O)c2ccncc2)cc1` gave Autophagy mod inactive, Lmaj promast 12.3, HCT116 PTEN-null 94.8, bCat KO growth 95.0 and Dynein transport 0.312.
`CC1CC(N(C(=O)c2ccc(Cl)cc2)c2ccccc2)c2ccccc2N1C(=O)c1ccco1` (centres undefined) gave Autophagy mod inactive, Lmaj promast 56.5*, HCT116 PTEN-null 45.9, bCat KO growth 48.4 and Dynein transport 1.95.
CN(C)S(=O)(=O)c1ccc(N2CCCC2)c(C(=O)Nc2nc(-c3ccc(F)c(F)c3)cs2)c1 was read as Autophagy mod inactive, Lmaj promast 52.5*, HCT116 PTEN-null 95.8, bCat KO growth 89.3 and Dynein transport 1.98.
For O=C(Nc1cccc(NC(=O)c2ccco2)c1)c1ccc2c(c1)OCCO2 the results were Autophagy mod inactive, Lmaj promast 51.3* and Dynein transport 1.94.
Screening COC(=O)[C@H](C)NC(=O)NC1CCN(Cc2ccccc2)CC1 returned Autophagy mod inactive, Lmaj promast -3.5, HCT116 PTEN-null 108.2, bCat KO growth 90.8 and Dynein transport 0.119.
Screening COc1ccc(NC(=S)N2CCC(N(C)CCN3CCOCC3)CC2)cc1Cl returned Autophagy mod inactive, Lmaj promast 76.0*, HCT116 PTEN-null 92.0, bCat KO growth 101.2 and Dynein transport -0.245.
